Data: ChEMBL document CHEMBL4043163, “Methyl propiolate and 3-butynone: Starting points for synthesis of amphiphilic 1,2,3-triazole peptidomimetics for antimicrobial evaluation” (Bioorg Med Chem, 2017)
Active and inactive are the calls of the source. The rule behind the calls is not given here.

Experiments:
[1] = system: Enterococcus faecalis; experiment: Antimicrobial activity against Enterococcus faecalis ATCC 29212 assessed as growth inhibition incubated overnight at 37degC by visual and photometry based method; type: functional
[2] = system: Staphylococcus aureus; experiment: Antimicrobial activity against Staphylococcus aureus ATCC 25923 assessed as growth inhibition incubated overnight at 37degC by visual and photometry based method; type: functional
[3] = system: Streptococcus agalactiae; experiment: Antimicrobial activity against Streptococcus agalactiae ATCC 12386 assessed as growth inhibition incubated overnight at 37degC by visual and photometry based method; type: functional
[4] = system: Escherichia coli; experiment: Antimicrobial activity against Escherichia coli ATCC 25922 assessed as growth inhibition incubated overnight at 37degC by visual and photometry based method; type: functional
[5] = system: Pseudomonas aeruginosa; experiment: Antimicrobial activity against Pseudomonas aeruginosa ATCC 27853 assessed as growth inhibition incubated overnight at 37degC by visual and photometry based method; type: functional
[6] = system: HepG2; experiment: Cytotoxicity against human HepG2 cells incubated for 24 hrs by CellTiter 96 aqueous one solution reagent based assay; type: cell-based; conditions: HepG2, 24 h
Summary of the method: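 HepG2 seeded 20,000 cells/well overnight, then exposed 24 h to a concentration range in serum-free MEM Earle's (gentamycin, NEAA, pyruvate, alanyl-glutamine); MTS reagent 1 h, absorbance 485 nm; % survival versus medium and Triton X-100 controls; EC50 from four-parameter normalized nonlinear regression.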

[7] = Selectivity index, ratio of EC50 for human HepG2 cells to MIC for Streptococcus agalactiae ATCC 12386; type: toxicity; conditions: read-out: Selectivity Index
Summary of the method: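 Selectivity index computed as HepG2 EC50 (24 h MTS assay) divided by S. agalactiae MIC.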

[8] = system: Staphylococcus epidermidis; experiment: Inhibition of biofilm formation of Staphylococcus epidermidis incubated overnight at 37degC by crystal violet based assay; type: functional
[9] = system: Enterococcus faecalis; experiment: Antimicrobial activity against Enterococcus faecalis ATCC 29212 assessed as growth inhibition at =<64 ug/ml incubated overnight at 37degC by visual and photometry based method; type: functional
[10] = system: Escherichia coli; experiment: Antimicrobial activity against Escherichia coli ATCC 25922 assessed as growth inhibition =<64 ug/ml incubated overnight at 37degC by visual and photometry based method; type: functional
[11] = system: Pseudomonas aeruginosa; experiment: Antimicrobial activity against Pseudomonas aeruginosa ATCC 27853 assessed as growth inhibition =<64 ug/ml incubated overnight at 37degC by visual and photometry based method; type: functional
[12] = system: Staphylococcus aureus; experiment: Antimicrobial activity against Staphylococcus aureus ATCC 25923 assessed as growth inhibition =<64 ug/ml incubated overnight at 37degC by visual and photometry based method; type: functional
[13] = system: Staphylococcus epidermidis; experiment: Inhibition of biofilm formation of Staphylococcus epidermidis at =<64 ug/ml incubated overnight at 37degC by crystal violet based assay; type: functional

Compound	MIC [1]	MIC [2]	MIC [3]	MIC [4]	MIC [5]	EC50 [6] [µg/mL]	selectivity ratio [7]	MIC [8] [µg/mL]	growth inhibition (GI) [9]	growth inhibition (GI) [10]	growth inhibition (GI) [11]	growth inhibition (GI) [12]	inhibition [13]
C/C(=N\NC(=N)N)c1cn(-c2cc(C(C)(C)C)cc(C(C)(C)C)c2)nn1.O=C(O)C(F)(F)F	4 µg/mL	4 µg/mL	2 µg/mL	4 µg/mL	16 µg/mL	2.6	1.32	4					
CN1CCN(C(=O)c2cn(C34CC5CC(CC(C5)C3)C4)nn2)CC1	inactive	inactive	inactive	inactive	inactive								
CCCCCCCOc1ccc(-n2cc(C(=O)NCCN)nn2)cc1.Cl		4 µg/mL	8 µg/mL		16 µg/mL	3.5	0.44	4	inactive	inactive			
CCCCCCCn1cc(C(=O)N2CCNCC2)nn1	inactive	inactive	inactive	inactive	inactive								
CC(C)(C)c1cc(-n2cc(C(=O)NCCNC(=N)N)nn2)cc(C(C)(C)C)c1.Cl	16 µg/mL	8 µg/mL	8 µg/mL	16 µg/mL	16 µg/mL	31.3	3.91	4					
CN1CCN(C(=O)c2cn(Cc3cc(C(C)(C)C)cc(C(C)(C)C)c3)nn2)CC1	inactive	inactive	inactive	inactive	inactive								
CCCCCCCn1cc(C(=O)N2CCN(C)CC2)nn1	inactive	inactive	inactive	inactive	inactive								
GENTAMICIN	10 µg/mL	0.13 µg/mL	4 µg/mL										
CN1CCN(C(=O)c2cn(Cc3ccc(C(C)(C)C)cc3)nn2)CC1	inactive	inactive	inactive	inactive	inactive								
N=C(N)NCCNC(=O)c1cn(C23CC4CC(CC(C4)C2)C3)nn1	inactive	inactive	inactive	inactive	inactive								
CC(C)(C)c1ccc(Cn2cc(C(=O)NCCNC(=N)N)nn2)cc1	inactive	inactive	inactive	inactive	inactive								
CCCCCCCn1cc(C(=O)NCCNC(=N)N)nn1	inactive	inactive	inactive	inactive	inactive								
C/C(=N\NC(=N)N)c1cn(-c2ccc(OCc3cc(C(C)(C)C)cc(C(C)(C)C)c3)cc2)nn1.Cl	64 µg/mL		0.5 µg/mL			1.9	3.86	4		inactive	inactive	inactive	
CC(C)(C)c1cc(Cn2cc(C(=O)N3CCNCC3)nn2)cc(C(C)(C)C)c1.Cl		64 µg/mL	64 µg/mL	64 µg/mL					inactive		inactive		
CCCCCCCOc1ccc(-n2cc(C(=O)NCCNC(=N)N)nn2)cc1.Cl	16 µg/mL	4 µg/mL	8 µg/mL	8 µg/mL	8 µg/mL	23.8	2.97	4					
CC(C)(C)c1ccc(Cn2cc(C(=O)NCCN)nn2)cc1	inactive	inactive	inactive	inactive	inactive								
CC(C)(C)c1cc(Cn2cc(C(=O)N3CCN(C(=N)N)CC3)nn2)cc(C(C)(C)C)c1.Cl		64 µg/mL	32 µg/mL		64 µg/mL				inactive	inactive			
CC(C)(C)c1cc(Cn2cc(C(=O)NCCN)nn2)cc(C(C)(C)C)c1.Cl		64 µg/mL	64 µg/mL	32 µg/mL	64 µg/mL				inactive				
C/C(=N\NC(=N)N)c1cn(Cc2cc(C(C)(C)C)cc(C(C)(C)C)c2)nn1.Cl	8 µg/mL	4 µg/mL	4 µg/mL	8 µg/mL	8 µg/mL	2.3	0.57	4					
CC(C)(C)c1cc(COc2ccc(-n3cc(C(=O)NCCNC(=N)N)nn3)cc2)cc(C(C)(C)C)c1.Cl	16 µg/mL	8 µg/mL	4 µg/mL			16.2	4.04	2		inactive	inactive		
O=C(c1cn(C23CC4CC(CC(C4)C2)C3)nn1)N1CCNCC1	inactive	inactive	inactive	inactive	inactive								
N=C(N)N1CCN(C(=O)c2cn(C34CC5CC(CC(C5)C3)C4)nn2)CC1	inactive	inactive	inactive	inactive	inactive								
CC(C)(C)c1ccc(Cn2cc(C(=O)N3CCNCC3)nn2)cc1	inactive	inactive	inactive	inactive	inactive								
CC(C)(C)c1cc(COc2ccc(-n3cc(C(=O)NCCN)nn3)cc2)cc(C(C)(C)C)c1.Cl	8 µg/mL		2 µg/mL		16 µg/mL	2.9	1.44	8		inactive		inactive	
CCCCCCCn1cc(C(=O)N2CCN(C(=N)N)CC2)nn1	inactive	inactive	inactive	inactive	inactive								
CCCCCCCOc1ccc(-n2cc(/C(C)=N/NC(=N)N)nn2)cc1.O=C(O)C(F)(F)F	32 µg/mL		8 µg/mL	16 µg/mL	64 µg/mL	2	0.25	8				inactive	
NCCNC(=O)c1cn(C23CC4CC(CC(C4)C2)C3)nn1	inactive	inactive	inactive	inactive	inactive								
CC(C)(C)c1cc(Cn2cc(C(=O)NCCNC(=N)N)nn2)cc(C(C)(C)C)c1.Cl	64 µg/mL	32 µg/mL	16 µg/mL	64 µg/mL	32 µg/mL								
CCCCCCCn1cc(C(=O)NCCN)nn1	inactive	inactive	inactive	inactive	inactive								
CC(C)(C)c1cc(-n2cc(C(=O)NCCN)nn2)cc(C(C)(C)C)c1.Cl	32 µg/mL	16 µg/mL	16 µg/mL	16 µg/mL	32 µg/mL	8	0.5						inactive
